Measured values: PMC8906099 (Current Research in Parasitology & Vector-borne Diseases, 2021)
Values after ≈ are worked out from the molar mass of the structure shown. Like-named read-outs stand apart in the source and are kept apart here.

Experiments:
[1] = system: several Streptococcus species; details: ref Vieira et al., 2018; cited from earlier work
[2] = system: amastigotes of T. cruzi Sylvio X10/7 strain; test: Trypanocidal activity against intracellular amastigotes in C2C12 cells; type: cell-based, Trypanosoma cruzi; details: Trypanosoma cruzi, C2C12, 72 h, read-out: IC50 ± SD, amastigotes, Sylvio X10/7 strain, 72 h incubation
Method in brief: (§1)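 Trypomastigotes from C2C12 co-culture (DMEM, 10% FBS, 25 mM HEPES, pH 7.2) were seeded with C2C12 cells at a 1:15 infection rate. Test compound (0.19–100 μM, 2-fold, 0.1% DMSO) was added at the start. After 72 h at 37 °C, 5% CO2, cells were stained with DAPI 2 h and imaged confocally. Amastigote and host nuclei were told apart by size. IC50 came from sigmoid fits of the infection ratio normalised to controls. Mean ± SD, three experiments in triplicate.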

[3] = system: amastigotes of T. cruzi Brazil strain; test: as above; type: cell-based; details: Trypanosoma cruzi, C2C12, 72 h, read-out: IC50 ± SD, amastigotes
Method in brief: as §1

[4] = system: trypomastigotes of T. cruzi (Sylvio X10/4 strain); test: Trypanocidal activity against trypomastigotes; type: cell-based; details: Trypanosoma cruzi, 72 h, read-out: IC50 ± SD, trypomastigotes
Method in brief: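 Sylvio X10/4 trypomastigotes were taken from amastigote culture supernatant and seeded at 1 × 10^6 per well. Test compound was added at 0.19–100 μM (0.1% DMSO), with benznidazole (0.019–10 μM) and DMSO controls. Incubation was 72 h at 37 °C, 5% CO2. Viability was read with resazurin (40 μM in PBS), fluorescence 530/630 nm. IC50 came from sigmoid dose–response fits.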

[5] = system: intracellular amastigotes of T. cruzi CA-I/72 strain; test: Time-course study against intracellular amastigotes; type: cell-based; details: Trypanosoma cruzi
Method in brief: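 CA-I/72 trypomastigotes were incubated with C2C12 cells for 48 h to form intracellular amastigotes. Test compound was then added (0.19–100 μM, 2-fold, 0.1% DMSO), with benznidazole and DMSO controls. Incubation ran 8, 12, 24 or 48 h at 37 °C, 5% CO2. Growth inhibition was read by DAPI high-content imaging. IC50 came from sigmoid fits of the normalised infection ratio. Time trend was tested by linear regression and ANOVA.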

[6] = Cytotoxicity in non-infected cells; type: cell-based, monkey; details: monkey, non-infected LLC-MK2 cells
Method in brief: (§2)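 LLC-MK2 monkey kidney cells, grown in RPMI with 10% FBS at 37 °C and 5% CO2, were plated and after 24 h exposed to test compound (0.19–100 μM, 2-fold dilutions, 0.1% DMSO) for 72 h at 37 °C. Controls were untreated cells, 0.4% DMSO and 15% Triton. After a PBS wash, MTT (2 mg/ml) was added for 4 h, and absorbance read at 450/620 nm. SI is CC50 divided by the 72 h CA-I/72 intracellular amastigote IC50.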

[7] = system: non-infected LLC-MK2 cells; test: Cytotoxicity in non-infected cells; type: cell-based, monkey; details: non-infected LLC-MK2 CC50 / IC50 amastigotes CA-I/72 strain, 72 h
Method in brief: as §2

[8] = system: amastigotes of T. cruzi Sylvio X10/4 strain; test: Trypanocidal activity against intracellular amastigotes in C2C12 cells; type: cell-based; details: Trypanosoma cruzi, C2C12, 72 h, read-out: IC50 ± SD, amastigotes
Method in brief: as §1

[9] = Cytotoxicity in non-infected cells; type: cell-based, murine; details: mouse, non-infected C2C12 cells
Method in brief: (§3)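 Non-infected C2C12 cells (5 × 10^4 per well) were plated for 24 h. Test compound (0.19–100 μM, 2-fold, 0.1% DMSO) was then added for 72 h at 37 °C. Controls were untreated, DMSO 0.4% and Triton 15%. After a PBS wash, MTT (2 mg/ml) was added for 4 h, and absorbance was read at 450 nm (reference 620 nm). CC50 came from sigmoid fits. SI = CC50/IC50 against CA-I/72 amastigotes at 72 h.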

non-infected C2C12 cells = test: Cytotoxicity in non-infected cells; type: cell-based, murine; details: non-infected C2C12 CC50 / IC50 amastigotes CA-I/72 strain, 72 h
Method in brief: as §3

[10] = Time-course cytotoxicity in infected C2C12 cells; type: cell-based, murine; details: mouse
Method in brief: (§4)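 This uses the CA-I/72 time-course infection format: a 48 h pre-infection of C2C12 cells, then test compound at 0.19–100 μM for 8, 12, 24 or 48 h, with DAPI imaging. Host viability was the total host cell count divided by the mean count of 0.1% DMSO controls. CC50 came from sigmoid fits. SI = CC50/IC50 against amastigotes at the matching time.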

[11] = system: C2C12 cells infected with intracellular amastigotes of T. cruzi (CA-I/72 strain); test: Time-course cytotoxicity in infected C2C12 cells; type: cell-based, murine; details: infected C2C12 vs amastigotes CA-I/72, time-course
Method in brief: as §4

[12] = Cytotoxicity in infected C2C12 cells after 72 h; type: cell-based, murine; details: mouse
Method in brief: (§5)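 C2C12 cells were infected with trypomastigotes (1:15) together with test compound (0.19–100 μM, 0.1% DMSO) for 72 h at 37 °C, 5% CO2. Host nuclei were counted by DAPI high-content imaging. Viability was the cell count relative to the DMSO-control mean. CC50 came from sigmoid fits. SI = CC50/IC50 against intracellular amastigotes of the same strain at 72 h.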

infected C2C12 cells = test: Cytotoxicity in infected C2C12 cells after 72 h; type: cell-based, murine; details: 72 h
Method in brief: as §5

[13] = system: amastigotes of T. cruzi CA-I/72 strain; test: Trypanocidal activity against intracellular amastigotes in C2C12 cells; type: cell-based; details: Trypanosoma cruzi, C2C12, 72 h, read-out: IC50 ± SD, amastigotes
Method in brief: as §1

Trichomonas vaginalis = details: ref Carapina da Silva et al., 2019, cited from earlier work
P. falciparum = details: ref Aher et al., 2011, cited from earlier work
female BALB/c mice = test: Acute oral toxicity test in mice; type: in vivo; details: for DA/TA (dead animals/total animals) / Mortality / Signs of toxicity: 14 days
Method in brief: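 Six-week-old female BALB/c mice (25–30 g), five per group. Single oral dose of 300 or 1,000 mg/kg test compound in Tween 80/ethanol/water (7:3:90), with a vehicle group. Clinical signs (ataxia, tremor, salivation, ptosis, seizures and others) watched continuously for 1 h, periodically over 24 h, then daily to day 14. Mortality recorded.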

[14] = C2C12 cells infected with T. cruzi Brazil strain
[15] = C2C12 cells infected with T. cruzi CA-I/72 strain
[16] = C2C12 cells infected with T. cruzi Sylvio X10/4 strain
[17] = C2C12 cells infected with T. cruzi Sylvio X10/7 strain
[18] = infected C2C12, Sylvio X10/4 strain
[19] = infected C2C12, Sylvio X10/7 strain

Compound	IC50 [2] [µM]	IC50 [3] [µM]	IC50 [4] [µM]	IC50 ([5]; 8 h, read-out: IC50 ± SD) [µM]	IC50 ([5]; 12 h, read-out: IC50 ± SD) [µM]	IC50 ([5]; 24 h, read-out: IC50 ± SD) [µM]	IC50 ([5]; 48 h, read-out: IC50 ± SD) [µM]	CC50 at 72 h [6] [µM]	SI (CC50/IC50) [7]	IC50 [8] [µM]	CC50 at 72 h [9] [µM]	SI (CC50/IC50) (non-infected C2C12 cells)	CC50 at 8 h [10] [µM]	CC50 at 12 h [10] [µM]	CC50 at 24 h [10] [µM]	CC50 at 48 h [10] [µM]	CC50 at 72 h [12, 14] [µM]	CC50 at 72 h [12, 15] [µM]	CC50 at 72 h [12, 16] [µM]	CC50 at 72 h [12, 17] [µM]	also measured
O=C(/C=C/c1ccccc1)/C=C/c1ccccc1 [DBA 1, (1E,4E)-1,5-diphenylpenta-1,4-dien-3-one]	11.7 ± 0.81	21.1 ± 2.51	41.2 ± 2.25	> 100	76.8 ± 1.39	37.5 ± 1.01	14.6 ± 1.1	16.6 ± 0.61	3.54	34 ± 2.92	40.1 ± 1.25	8.59	12.2 ± 1.15	2 ± 0.42	0.28 ± 0.04	0.03 ± 0.02	7.32 ± 0.41	5.74 ± 1.95	3.8 ± 0.24	3.29 ± 1	MIC [1]: 100 µg/mL (≈ 427 µM); SI (CC50/IC50) ([11]; 12 h): 0.02; SI (CC50/IC50) ([11]; 24 h): 0.007; SI (CC50/IC50) ([11]; 48 h): 0.002; SI (CC50/IC50) (infected C2C12 cells; infected C2C12, Brazil strain): 0.35; SI (CC50/IC50) (infected C2C12 cells; infected C2C12, CA-I/72 strain): 1.22; SI (CC50/IC50) (infected C2C12 cells; [18]): 0.11; SI (CC50/IC50) (infected C2C12 cells; [19]): 0.28; IC50 [13]: 4.67 ± 1.96 µM; reduction in the parasitic viability (Trichomonas vaginalis; after 24 h incubation): 98.8%; IC50 (Trichomonas vaginalis): 50 µM
COc1ccc(/C=C/C(=O)/C=C/c2ccc(OC)c(OC)c2)cc1OC [DBA 3, (1E,4E)-1,5-bis-(3,4-dimethoxyphenyl)penta-1,4-dien-3-one]	4.87 ± 0.05	3.91 ± 0.25	11.5 ± 1.36	> 100	63.3 ± 3.87	62.1 ± 1.52	3.72 ± 0.56	11.5 ± 0.34	7.62	9.63 ± 1.58	20.8 ± 0.67	> 10	29.8 ± 1.32	2.79 ± 0.3	0.21 ± 0.13	0.22 ± 0.17	1.73 ± 0.05	1.62 ± 0.22	1.25 ± 0.02	1.15 ± 0.29	IC50 (P. falciparum; chloroquine-resistant strain): 1.69 µM; IC50 (P. falciparum; chloroquine-sensitive strain): 1.97 µM; Acute toxicity (general signs of toxicity or mortality) (female BALB/c mice; oral doses 300 and 1,000 mg/kg, 14-day period): no toxic effects; DA/TA (dead animals/total animals) (female BALB/c mice; single oral dose 300 mg/kg): 0/5; Mortality (female BALB/c mice; single oral dose 300 mg/kg): 0%; Signs of toxicity (female BALB/c mice; single oral dose 300 mg/kg): None; DA/TA (dead animals/total animals) (female BALB/c mice; single oral dose 1,000 mg/kg): 0/5; Mortality (female BALB/c mice; single oral dose 1,000 mg/kg): 0%; Signs of toxicity (female BALB/c mice; single oral dose 1,000 mg/kg): None; SI (CC50/IC50) (non-infected C2C12 cells; listed as 3): 13.78; SI (CC50/IC50) ([11]; 12 h): 0.04; SI (CC50/IC50) ([11]; 24 h): 0.003; SI (CC50/IC50) ([11]; 48 h): 0.05; SI (CC50/IC50) (infected C2C12 cells; infected C2C12, Brazil strain): 0.43; SI (CC50/IC50) (infected C2C12 cells; infected C2C12, CA-I/72 strain): 1.07; SI (CC50/IC50) (infected C2C12 cells; [18]): 0.13; SI (CC50/IC50) (infected C2C12 cells; [19]): 0.23; IC50 [13]: 1.51 ± 0.42 µM
O=C(/C=C/c1ccc(Cl)cc1)/C=C/c1ccc(Cl)cc1 [DBA 5, (1E,4E)-1,5-bis-(4-chlorophenyl)penta-1,4-dien-3-one]	25.3 ± 1.34	6.37 ± 0.03	73.7 ± 2.08	> 100	> 100	> 100	> 100	38.1 ± 1.81	1.13	56.9 ± 1.86	38.3 ± 1.69	1.13	93.29 ± 0.42	10.6 ± 1.26	0.3 ± 0.02	0.2 ± 0.01	12.4 ± 2.29	15.5 ± 1.25	11.8 ± 7.74	4.06 ± 2.31	MIC [1]: 100 µg/mL (≈ 330 µM); IC50 ([5]; read-out: IC50 over the incubation times evaluated): > 100 µM; SI (CC50/IC50) (infected C2C12 cells; infected C2C12, CA-I/72 strain): 0.45; SI (CC50/IC50) (infected C2C12 cells; [18]): 0.20; SI (CC50/IC50) (infected C2C12 cells; [19]): 0.16; IC50 [13]: 33.6 ± 1.39 µM
